Active and inactive are the calls of the source. The rule behind the calls is not given here.
tested on: Lymphocyte; experiment: Inhibition of oxidative stress-induced mitochondrial membrane depolarization in diethyl maleate-treated human lymphocytes obtained from FRDA patient assessed as cells with intact mitochondrial membrane potential at 250 nM pretreated for 16 hrs using TMRM by FACS analysis (reference value: 95%); assay type: functional; design: scale not given: the % may be the effect or the level left; conditions: not given

| Structure (SMILES) | Activity [%] |
| --- | --- |
| CCCCCCCCCCCCCCCCc1c(C)c(N2CCC2)nc(C)c1O | 72 |
| Cc1c(N(C)C)nc(CCCCCCCCCCO)c(O)c1C | 36 |

tested on: Lymphocyte; experiment: Inhibition of oxidative stress-induced mitochondrial membrane depolarization in diethyl maleate-treated human lymphocytes obtained from FRDA patient assessed as cells with intact mitochondrial membrane potential at 100 nM pretreated for 16 hrs using TMRM by FACS analysis (reference value: 95%); assay type: functional; design: scale not given: the % may be the effect or the level left; conditions: not given

| Structure (SMILES) | Activity [%] |
| --- | --- |
| CCCCCCCCCCCCCCCCc1c(C)c(N2CCC2)nc(C)c1O | 55 |
| Cc1c(N(C)C)nc(CCCCCCCCCCO)c(O)c1C | 24 |

tested on: Lymphocyte; experiment: Inhibition of oxidative stress-induced mitochondrial membrane depolarization in diethyl maleate-treated human lymphocytes obtained from FRDA patient assessed as cells with intact mitochondrial membrane potential at 500 nM pretreated for 16 hrs using TMRM by FACS analysis (reference value: 95%); assay type: functional; design: scale not given: the % may be the effect or the level left; conditions: not given

| Structure (SMILES) | Activity [%] |
| --- | --- |
| CCCCCCCCCCCCCCCCc1c(C)c(N2CCC2)nc(C)c1O | 89 |
| Cc1c(N(C)C)nc(CCCCCCCCCCO)c(O)c1C | 50 |

organism: Bos taurus; experiment: Inhibition of bovine heart mitochondrial NADH oxidase complex I/III/IV assessed as remaining activity at 1 uM by spectrophotometry relative to untreated control; conditions: not given

| Structure (SMILES) | Activity [%] |
| --- | --- |
| CCCCCCCCCCCCCCCCc1c(C)c(N2CCC2)nc(C)c1O | 95 |
| Cc1c(N(C)C)nc(CCCCCCCCCCO)c(O)c1C | 27 |

tested on: Lymphocyte; experiment: Cytoprotective activity in human lymphocytes obtained from Leigh's syndrome patient assessed as viable cells after 16 hrs by trypan blue exclusion assay; assay type: functional, cell-based; conditions: not given
Method in brief: (§1)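 Lymphocytes from FRDA or Leigh's syndrome patients, grown in RPMI-1640 with 15% fetal calf serum and 2 mM glutamine, kept in log phase. Test agents at 0.1, 0.5 and 2.5 µM; diethyl maleate (DEM) added to deplete glutathione and induce oxidative stress. Viability expressed relative to untreated cells (100%). Values are mean ± SD/SEM as tabulated.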

| Structure (SMILES) | Activity |
| --- | --- |
| CCCCCCCCCCCCCCCCc1c(C)c(N2CCC2)nc(C)c1O | Dose-dependent effect |
| Cc1c(N(C)C)nc(CCCCCCCCCCO)c(O)c1C | Dose-dependent effect |

tested on: Lymphocyte; experiment: Cytoprotective activity in human lymphocytes obtained from Leigh's syndrome patient assessed as viable cells at 0.1 uM after 16 hrs by trypan blue exclusion assay; assay type: functional; conditions: read-out: Activity; method in brief: as §1

| Structure (SMILES) | viability at 0.1 µM [%] |
| --- | --- |
| CCCCCCCCCCCCCCCCc1c(C)c(N2CCC2)nc(C)c1O | 18 |
| Cc1c(N(C)C)nc(CCCCCCCCCCO)c(O)c1C | 20 |

tested on: Lymphocyte; experiment: Cytoprotective activity in human lymphocytes obtained from Leigh's syndrome patient assessed as viable cells at 0.5 uM after 16 hrs by trypan blue exclusion assay; assay type: functional; conditions: read-out: Activity; method in brief: as §1

| Structure (SMILES) | viability at 0.5 µM [%] |
| --- | --- |
| CCCCCCCCCCCCCCCCc1c(C)c(N2CCC2)nc(C)c1O | 95 |
| Cc1c(N(C)C)nc(CCCCCCCCCCO)c(O)c1C | 36 |

tested on: Lymphocyte; experiment: Cytoprotective activity in human lymphocytes obtained from FRDA patient assessed as viable cells at 0.1 uM after 16 hrs by trypan blue exclusion assay; assay type: functional; conditions: read-out: Activity; method in brief: as §1

| Structure (SMILES) | viability at 0.1 µM [%] |
| --- | --- |
| CCCCCCCCCCCCCCCCc1c(C)c(N2CCC2)nc(C)c1O | 58 |
| Cc1c(N(C)C)nc(CCCCCCCCCCO)c(O)c1C | 17 |

tested on: Lymphocyte; experiment: Increase in ATP production in CoQ10-deficient lymphocytes (unknown origin) assessed as cellular ATP level at 10 uM after 48 hrs using luciferin-luciferase reaction by bioluminescence assay relative to control; assay type: functional; conditions: not given
Method in brief: (§2)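 CoQ10-deficient lymphocyte line GM17932 grown in glucose-free RPMI 1640 with 25 mM galactose, 2 mM glutamine and 10% dialyzed FBS, forcing oxidative phosphorylation. Incubated with compounds at 5, 10 or 25 µM for 48 h. Total intracellular ATP measured by luciferin–luciferase reaction, expressed as % of untreated control.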

| Structure (SMILES) | Activity [%] |
| --- | --- |
| CCCCCCCCCCCCCCCCc1c(C)c(N2CCC2)nc(C)c1O | 76 |
| Cc1c(N(C)C)nc(CCCCCCCCCCO)c(O)c1C | 20 |

tested on: not listed separately; experiment: Drug metabolism in bovine liver microsomes at 25 uM after 30 mins by reverse phase HPLC analysis; assay type: ADME, Bos taurus; conditions: cattle, read-out: Drug metabolism
Method in brief: (§3)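 Compounds incubated 30 min with activated bovine liver microsomes. Remaining parent compound quantified by reversed-phase HPLC and expressed as % recovered; mean ± SD.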

| Structure (SMILES) | metabolised at 0.5 h, 25 µM [%] |
| --- | --- |
| Cc1c(N(C)C)nc(CCCCCCCCCCO)c(O)c1C | 60 |

tested on: Lymphocyte; experiment: Cytoprotective activity in human lymphocytes obtained from FRDA patient assessed as viable cells after 16 hrs by trypan blue exclusion assay; assay type: functional, cell-based; conditions: not given; method in brief: as §1

| Structure (SMILES) | Activity |
| --- | --- |
| CCCCCCCCCCCCCCCCc1c(C)c(N2CCC2)nc(C)c1O | Dose-dependent effect |
| Cc1c(N(C)C)nc(CCCCCCCCCCO)c(O)c1C | Dose-dependent effect |

organism: Bos taurus; experiment: Inhibition of bovine heart mitochondrial NADH oxidase complex I/III/IV assessed as remaining activity at 5 uM by spectrophotometry relative to untreated control; conditions: not given

| Structure (SMILES) | Activity [%] |
| --- | --- |
| CCCCCCCCCCCCCCCCc1c(C)c(N2CCC2)nc(C)c1O | 89 |
| Cc1c(N(C)C)nc(CCCCCCCCCCO)c(O)c1C | 9 |

tested on: Lymphocyte; experiment: Inhibition of lipid peroxidation in diethyl maleate-treated human lymphocytes obtained from FRDA patient at 100 to 250 nM after 16 hrs using C11-BODIPY581/591 by FACS analysis; assay type: functional, cell-based; conditions: not given
Method in brief: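 FRDA lymphocytes depleted of glutathione with DEM, probed with C11-BODIPY581/591. Green (oxidized) fluorescence read by flow cytometry at 490/510 nm. Median mean fluorescence taken relative to untreated control and converted to % lipid peroxidation scavenging; mean ± SEM, n = 3.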

| Structure (SMILES) | inhibition |
| --- | --- |
| CCCCCCCCCCCCCCCCc1c(C)c(N2CCC2)nc(C)c1O | Active |
| Cc1c(N(C)C)nc(CCCCCCCCCCO)c(O)c1C | inactive |

tested on: Lymphocyte; experiment: Cytoprotective activity in human lymphocytes obtained from Leigh's syndrome patient assessed as viable cells at 2.5 uM after 16 hrs by trypan blue exclusion assay; assay type: functional; conditions: read-out: Activity; method in brief: as §1

| Structure (SMILES) | viability at 2.5 µM [%] |
| --- | --- |
| CCCCCCCCCCCCCCCCc1c(C)c(N2CCC2)nc(C)c1O | 92 |
| Cc1c(N(C)C)nc(CCCCCCCCCCO)c(O)c1C | 74 |

tested on: Lymphocyte; experiment: Increase in ATP production in CoQ10-deficient lymphocytes (unknown origin) assessed as cellular ATP level at 5 uM after 48 hrs using luciferin-luciferase reaction by bioluminescence assay relative to control; assay type: functional; conditions: not given; method in brief: as §2

| Structure (SMILES) | Activity [%] |
| --- | --- |
| CCCCCCCCCCCCCCCCc1c(C)c(N2CCC2)nc(C)c1O | 98 |
| Cc1c(N(C)C)nc(CCCCCCCCCCO)c(O)c1C | 50 |

tested on: Lymphocyte; experiment: Inhibition of ROS generation in diethyl maleate-treated human lymphocytes obtained from FRDA patient compound pretreated at 100 to 500 nM for 16 hrs using DCFH-DA by FACS analysis; assay type: functional, cell-based; conditions: not given
Method in brief: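 FRDA lymphocytes pretreated with compounds at 100, 250 and 500 nM for 16 h, then given DEM for 80 min to raise ROS. Stained with DCFH-DA for 15 min, then DCF fluorescence read by flow cytometry. Reported as % ROS scavenging; mean ± SEM of three experiments run in duplicate.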

| Structure (SMILES) | inhibition |
| --- | --- |
| CCCCCCCCCCCCCCCCc1c(C)c(N2CCC2)nc(C)c1O | Active |
| Cc1c(N(C)C)nc(CCCCCCCCCCO)c(O)c1C | inactive |

organism: Bos taurus; experiment: Inhibition of bovine heart mitochondrial NADH oxidase complex I/III/IV assessed as remaining activity at 10 uM by spectrophotometry relative to untreated control; conditions: not given

| Structure (SMILES) | Activity [%] |
| --- | --- |
| CCCCCCCCCCCCCCCCc1c(C)c(N2CCC2)nc(C)c1O | 79 |
| Cc1c(N(C)C)nc(CCCCCCCCCCO)c(O)c1C | 6 |

tested on: Lymphocyte; experiment: Cytoprotective activity in human lymphocytes obtained from FRDA patient assessed as viable cells at 0.5 uM after 16 hrs by trypan blue exclusion assay; assay type: functional; conditions: read-out: Activity; method in brief: as §1

| Structure (SMILES) | viability at 0.5 µM [%] |
| --- | --- |
| CCCCCCCCCCCCCCCCc1c(C)c(N2CCC2)nc(C)c1O | 79 |
| Cc1c(N(C)C)nc(CCCCCCCCCCO)c(O)c1C | 28 |

tested on: Lymphocyte; experiment: Increase in ATP production in CoQ10-deficient lymphocytes (unknown origin) assessed as cellular ATP level at 25 uM after 48 hrs using luciferin-luciferase reaction by bioluminescence assay relative to control; assay type: functional; conditions: not given; method in brief: as §2

| Structure (SMILES) | Activity [%] |
| --- | --- |
| CCCCCCCCCCCCCCCCc1c(C)c(N2CCC2)nc(C)c1O | 50 |
| Cc1c(N(C)C)nc(CCCCCCCCCCO)c(O)c1C | 3 |

organism: Bos taurus; experiment: Inhibition of bovine heart mitochondrial NADH oxidase complex I/III/IV assessed as remaining activity by spectrophotometry relative to untreated control; conditions: not given

| Structure (SMILES) | inhibition |
| --- | --- |
| CCCCCCCCCCCCCCCCc1c(C)c(N2CCC2)nc(C)c1O | Dose-dependent effect |
| Cc1c(N(C)C)nc(CCCCCCCCCCO)c(O)c1C | Dose-dependent effect |

tested on: not listed separately; experiment: Metabolic stability in bovine liver microsomes at 25 uM after 30 mins by reverse phase HPLC analysis; assay type: ADME, Bos taurus; conditions: cattle, read-out: Stability; method in brief: as §3

| Structure (SMILES) | remaining at 0.5 h, 25 µM [%] |
| --- | --- |
| CCCCCCCCCCCCCCCCc1c(C)c(N2CCC2)nc(C)c1O | 95 |

tested on: Lymphocyte; experiment: Cytoprotective activity in human lymphocytes obtained from FRDA patient assessed as viable cells at 2.5 uM after 16 hrs by trypan blue exclusion assay; assay type: functional; conditions: read-out: Activity; method in brief: as §1

| Structure (SMILES) | viability at 2.5 µM [%] |
| --- | --- |
| CCCCCCCCCCCCCCCCc1c(C)c(N2CCC2)nc(C)c1O | 92 |
| Cc1c(N(C)C)nc(CCCCCCCCCCO)c(O)c1C | 87 |

Reference: ChEMBL document CHEMBL3352113, “Cytoprotective pyridinol antioxidants as potential therapeutic agents for neurodegenerative and mitochondrial diseases” (Bioorg Med Chem, 2014)
